Bioassay records: PubChem BioAssay, several laboratories
Hep lipid drop: hepatic lipid droplet formation modulation | AML12 mouse hepatocytes, oleate lipid droplets, BODIPY imaging | inhibition, % at 6.5 µM | actives 0.4% (n = 240,000);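 active = lipid droplet intensity inhibited by at least 50%, with more than 500 cells counted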
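Assay system: AML12 mouse liver cells | Compound dosing: One dose, 6.5 µM compound | Read-out basis: Droplet intensity reduction, % inhibition | Measured by: Fluorescence imaging, 20x objective, two fields per well | Schedule: Overnight treatment with compound plus oleate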
RGS4 inh: human RGS4 inhibition; P49798; HEK293 M3R/RGS4 inducible, Fluo-4 calcium flux; stronger effect = higher value; triggered by carbachol at its EC20; B-score at 10 µM; actives 0.45% (n = 310,000); AID 463165;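 active = B-score, a plate-corrected calcium signal, over three deviations above library mean, with baseline fluorescence within five deviations of library mean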;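 also: RGS4 expression induced by doxycycline in cells with stable M3 receptor; B-score is computed from the integrated fluorescence ratio over baseline after carbachol; higher B-score means a larger calcium signal and so more RGS4 inhibition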
Target sequence (P49798 whole entry, looked up): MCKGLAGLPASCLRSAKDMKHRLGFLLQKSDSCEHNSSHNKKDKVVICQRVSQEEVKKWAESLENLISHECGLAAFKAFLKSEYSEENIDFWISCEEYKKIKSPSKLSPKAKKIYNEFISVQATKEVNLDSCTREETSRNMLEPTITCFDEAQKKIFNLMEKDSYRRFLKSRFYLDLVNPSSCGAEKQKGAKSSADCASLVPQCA
MrgX1 antagonist: human MrgX1 receptor antagonism, primary screen; Q96LB2; actives 1.3% (n = 310,000); B-score at 10 µM; MRGX1-HEK293 calcium flux, Fluo-4, BAM8-22 antagonism; stronger effect = lower value;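 active = calcium-response B-score plate-corrected more than 3 library SD below zero, starting fluorescence within 5 deviations, no agonist response on first addition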;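 also: peak minus trough fluorescence over baseline after final BAM8-22 challenge near maximal dose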
Target sequence (Q96LB2 whole entry, looked up): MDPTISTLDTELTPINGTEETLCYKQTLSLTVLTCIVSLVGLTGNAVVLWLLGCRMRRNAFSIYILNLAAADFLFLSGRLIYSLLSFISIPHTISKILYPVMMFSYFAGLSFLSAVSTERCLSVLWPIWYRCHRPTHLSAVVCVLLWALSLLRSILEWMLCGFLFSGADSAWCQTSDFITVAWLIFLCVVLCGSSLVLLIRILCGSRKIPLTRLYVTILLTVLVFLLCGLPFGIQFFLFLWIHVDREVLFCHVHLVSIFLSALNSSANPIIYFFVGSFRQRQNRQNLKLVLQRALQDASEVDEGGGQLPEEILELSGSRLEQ
MrgX1 PAM: human MrgX1 positive allosteric modulation, primary screen; Q96LB2; MrgX1-HEK293, Fluo-4 calcium flux, FDSS; stronger effect = higher value; B-score at 10 µM; actives 0.63% (n = 310,000); AID 588675;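 active = plate-corrected calcium response at least 3 library SD above typical, normal starting fluorescence, not activating the receptor alone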;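 also: compound read alongside a low EC10 to EC30 dose of BAM8-22 agonist; peak minus trough fluorescence over baseline measured at the second addition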
MrgX1 agonist: human MrgX1 receptor agonism, primary screen. Q96LB2. MrgX1-HEK293 cells, Fluo-4 calcium fluorescence, agonist mode; stronger effect = higher value. B-score at 10 µM. actives 0.44% (n = 310,000);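 active = calcium response B-score plate-corrected fluorescence ratio at least 3 library SD, with starting fluorescence B-score inside 5 SD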
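Assay system: MrgX1-expressing HEK293 cells / Amount: fifteen thousand cells per well / Doses: test compound in the initial addition of three / Timing: cells plated overnight, dye loaded 0.5 h 37 °C, 0.5 h room temperature / Technique: kinetic calcium dye fluorescence, Fluo-4 NW / Control set: positive and negative controls per plate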
RGS4 act: RGS4 potentiation or activation. HEK293 M3R/inducible RGS4, carbachol calcium flux Fluo4; stronger effect = lower value. B-score at 10 µM. actives 0.92% (n = 310,000). AID 463111;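 active = B-score of the integrated calcium signal more than 4 SD below the library mean, with starting fluorescence not abnormally high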;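 also: negative B-score means reduced calcium response which marks RGS4 activation or potentiation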
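System: HEK293 FlpIn-TREx cells, stable M3R, doxycycline-inducible RGS4. Timing: overnight RGS4 induction, 30 min dye load 37 °C, 20 min compound RT. Also added: carbachol, ECmax concentration. Measured by: Fluo4 fluorescence kinetic imaging of calcium. Evaluation: integrated calcium ratio converted to B score.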
MrgX1 PAM conf: reconfirmed allosteric activator of human MrgX1 receptor; shares compounds with MrgX1 PAM; MrgX1-HEK293, Fluo-4 calcium fluorescence, FDSS; activation (ratio percentage), % at 10 µM; actives 13% (n = 1,200); AID 602413;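 active = ratio at least 3 SD above the weak peptide control, stable starting fluorescence, no direct agonism earlier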;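 also: compound followed by low BAM8-22 agonist challenge near EC20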
HEK293 Ca flux: counter-screen for MrgX1 antagonists: effect in parental HEK293 cells; shares compounds with MrgX1 antagonist; Fluo-4 calcium fluorescence, FDSS; fluorescence ratio F(max-min)/F0 at 10 µM; actives 2% (n = 4,000); AID 624111;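 active = duplicate-averaged calcium fluorescence ratio at least three times the standard deviation of buffer wells, a nonspecific response in parental cells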
HEK293 Ca counter: activity in parental HEK293 cells without MrgX1; shares compounds with MrgX1 antagonist; parental HEK293 calcium flux, Fluo-4 fluorescence ratio; stronger effect = higher value; actives 0.4% (n = 4,000); fluorescence ratio F(max-min)/F0 at 10 µM;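 active = calcium fluorescence ratio, averaged over duplicates, at least 3 SD of the buffer-well ratio, meaning a nonspecific response in receptor-free cells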;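 also: untransfected parental HEK293 lacking MrgX1 used as counterscreen for MrgX1 allosteric activators; fluorescence change taken during the second addition on a kinetic imager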
HEK293 Ca cntr2: activity in parental HEK293 cells lacking MrgX1 receptor; shares compounds with MrgX1 antagonist; Fluo-4 calcium fluorescence (FDSS); stronger effect = higher value; fluorescence ratio F(max-min)/F0 at 10 µM; actives 8.7% (n = 4,000);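 active = calcium fluorescence ratio at least three times the spread of buffer wells, meaning a non-specific response in parental cells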
Active calls of the source: *; i = inactive; u = inconclusive; x = no result given. Shown are actives, neighbours in structure and some others; about 3.8% of the full set was active somewhere.

SMILES | Hep lipid drop | RGS4 inh | MrgX1 antagonist | MrgX1 PAM | MrgX1 agonist | RGS4 act | MrgX1 PAM conf | HEK293 Ca flux | HEK293 Ca counter | HEK293 Ca cntr2
O=C1CC(c2ccco2)CC(O)=C1C=NCCN1CCNCC1 (stereo not drawn) | 4.9 | i | i | i | i | i | x | x | x | x
Cc1ccc(-n2c(COc3cccc(C)c3)n[nH]c2=S)cc1 | -9.8 | i | i | 11.3* | i | i | i | i | i | i
O=C(CCl)N=c1sccn1Cc1ccc(Cl)cc1Cl | u | i | i | i | i | i | x | x | x | x
Cc1cc(/C=C2/SC(=S)N(c3cccc(Cl)c3)C2=O)c(C)n1-c1cccnc1 | x | i | i | 19.1* | i | i | i | i | i | i
Cc1ccc(N=Nc2ccc(O)c3ncccc23)cc1 | -17.4 | i | i | i | i | i | x | x | x | x
Cc1ccc(-n2c(COc3ccccc3)n[nH]c2=S)cc1 | 35.7 | i | i | 7.96* | i | i | i | i | i | i
CCOC(=O)C1CCCN(C(=O)c2cnn3c(C(F)(F)F)cc(-c4ccccc4)nc23)C1 (stereo not drawn) | -5.0 | i | i | i | i | i | x | x | x | x
COc1ccc(NC(=O)c2csc3c2CCCCC3)c(OC)c1 | -35.8 | i | i | 19.5* | i | i | i | i | i | i
O=C(COc1ccccc1Cl)NCCC1=CCCCC1 | 28.7 | i | i | 17.5* | i | i | i | i | i | i
Fc1ccc(Nc2ncnc3sc4c(c23)CCC4)cc1 | 24.4 | i | i | 6.9* | i | i | i | i | i | i
COCCNC(=O)CN(C(=O)CCC(=O)Nc1nccs1)c1ccc2c(c1)OCO2 | 17.7 | i | i | 33.1* | i | i | i | i | i | i
Cc1ccccc1-n1c(SCC(=O)N(C)C2CCS(=O)(=O)C2)nc2ccccc2c1=O (stereo not drawn) | -0.6 | i | i | 14.1* | i | i | i | i | i | i
COc1ccc(C(=O)Nc2ccccc2C(=O)NC(Cc2c[nH]c3ccccc23)C(=O)O)cc1 (stereo not drawn) | 1.4 | i | i | i | i | i | x | x | x | x
Cn1nc(C(F)(F)F)c2cc(NC(=O)OCc3ccc(C(C)(C)C)cc3)sc21 | 8.2 | i | x | x | x | i | x | x | x | x
N#Cc1c(/N=C/C=C/c2ccccc2)sc2c1CCCC2 | x | i | i | 8* | i | i | i | i | i | i
CC(C)CNC(=O)c1cccc(NC(=O)CSc2ccccc2)c1 | -2.5 | i | i | i | i | i | x | x | x | x
CN(C)CCN(C(=O)c1ccccc1Cl)c1nc2c(Cl)cccc2s1 | -7.6 | i | i | i | i | i | x | x | x | x
Nc1nc2n(n1)C(c1cccc(Cl)c1)CC(c1ccc(F)cc1)N2 (stereo not drawn) | x | i | i | 9.68* | i | i | i | i | i | i
O=C(NCc1ccccc1)c1ccc2c(=O)n3c(nc2c1)CCCCC3 | -3.4 | i | i | i | i | i | x | x | x | x
CC(=O)c1cc2c(cc1NC(=O)CN1CCCCC1C)OCO2 (stereo not drawn) | x | i | i | 11.3* | i | i | i | i | i | i
Cc1ccc(C(c2sc3nc(C)nn3c2O)N2CCN(CCO)CC2)cc1 (stereo not drawn) | 23.7 | i | i | i | i | i | x | x | x | x
COc1cc(OC)cc(C(=O)NC2CC(C)(C)NC(C)(C)C2)c1 | 6.3 | i | i | i | i | i | x | x | x | x
O=C(N[C@@H](Cc1c[nH]c2ccccc12)C(=O)O)c1ccccc1Cl | -4.1 | i | i | 17.4* | i | i | i | i | i | i
Cc1nnc(SCC(=O)NCc2ccccc2Cl)[nH]c1=O | 18.0 | i | i | i | i | i | x | x | x | x
Cn1c(=O)n(CCOc2ccc(Cl)cc2Cl)c2ccccc21 | 5.7 | i | i | i | i | i | x | x | x | x
SMILES | Hep lipid drop | RGS4 inh | MrgX1 antagonist | MrgX1 PAM | MrgX1 agonist | RGS4 act | MrgX1 PAM conf | HEK293 Ca flux | HEK293 Ca counter | HEK293 Ca cntr2
CCn1c(/C=C/c2ccccc2)nc2ccccc2c1=O | 5.5 | i | i | 7.71* | i | i | i | i | i | i
CN(C)S(=O)(=O)c1ccc(C(=O)OCC(=O)NCc2ccccc2)cc1 | 31.6 | i | i | 8.38* | i | i | i | i | i | i
CCCCOC(=O)c1ccc(NC(=O)C(=O)NCc2ccco2)cc1 | 10.3 | i | i | i | i | i | x | x | x | x
O=C(Oc1ccnc2cc(Cl)ccc12)N1CCCCCC1 | x | i | i | 15.2* | i | i | i | i | i | i
CCOc1ccccc1N1CCN(C(=O)Nc2cccc(Cl)c2)CC1 | -16.1 | i | i | 11.1* | i | i | i | i | i | i
CCc1ccccc1Oc1ccc(S(=O)(=O)N2CCN(C)CC2)cn1 | x | i | i | i | i | i | x | x | x | x
O=C(NC1CCCC1)C(c1ccccc1)N(C(=O)c1csnn1)c1ccccc1F (stereo not drawn) | -11.3 | i | i | i | i | i | x | x | x | x
Cc1ccc2oc(C(=O)N3CCCCCC3)c(C)c2c1 | -15.7 | i | i | 6.47* | i | i | i | i | i | i
O=C(Nc1cc(C(F)(F)F)ccc1N1CCOCC1)c1ccc(F)cc1 | 5.9 | i | i | i | i | i | x | x | x | x
CCN(CC)C(=O)Oc1ccnc2cc(Cl)ccc12 | -3.9 | i | i | 7.44* | i | i | i | i | i | i
CCC(C(=O)NCc1ccccc1OC)c1ccccc1 (stereo not drawn) | -36.9 | i | i | i | i | i | x | x | x | x
